# Results reported in ChEMBL document CHEMBL1138075 (Bioorg Med Chem Lett, 2006).
# Active and inactive are the calls of the source. No cut-off for these calls is given here. Square brackets hold non-standard residues; d marks the D form. Peptide text beside a SMILES is read from it. Thz = O=C(O)[C@@H]1CSCN1
# Columns and labels:
# [1] = test system: Hippocampal neurone; test: Protection of rat hippocampal neurons from oxygen-glucose deprivation; assay type: functional, tissue-based; settings: Hippocampus
# Summary of the method: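 Cultured rat hippocampal neurons were subjected to oxygen-glucose deprivation injury, and neuronal survival was assessed with test agent present.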
# [2] = molecular target: T1, Glutamate NMDA receptor (Rattus norvegicus) (UniProt P35439+Q00959+Q00960+Q00961+Q62645+Q8VHN2+Q9R1M7); test: Protection of rat hippocampal neurons from NMDA excitotoxicity; assay type: functional, tissue-based; settings: Hippocampus
# Summary of the method: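 Neuronal death was induced in cultured rat hippocampal neurons by exposure to NMDA (100 µM), and neuronal survival was scored with test agent present.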
# [3] = molecular target: T1, Glutamate NMDA receptor (Rattus norvegicus); test: Binding affinity to GluR in rat brain synaptic membranes at 100 uM
# [4] = molecular target: Glutamate NMDA receptor; test: (§1) Displacement of L[3H]glutamate from GluR in rat brain synaptic membrane; assay type: cell membranes
# Summary of the method: (§2)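 Competitive radioligand binding to glutamate receptors: displacement of L-[³H]glutamate from rat brain synaptic membranes, with test concentrations up to 100 μM.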
# [5] = molecular target: T1, Glutamate NMDA receptor (Rattus norvegicus); test: Displacement of L[3H]glutamate from GluR in rat brain synaptic membrane up to 100 uM; assay type: cell membranes; summary of the method: as §2
# [6] = molecular target: T1, Glutamate NMDA receptor (Rattus norvegicus); test: as §1; assay type: cell membranes; summary of the method: as §2
smiles,measurement,setting,value
NCC(=O)N1CCC[C@@H]1C(=O)N[C@@H](CCC(=O)O)C(=O)O,Activity,[1],Active
same,Activity,[2],Active
same,Activity,[3],inactive
CC1(C)CC[C@H](C(=O)N[C@@H](CCC(=O)O)C(=O)O)N1C(=O)CN,Ki,[4],0.33 µM
C[C@@]1(C(=O)N[C@@H](CCC(=O)O)C(=O)O)CCCN1C(=O)CN (stereo in doubt; 1) [TROFINETIDE],Ki,[4],31.2 µM
CCC[C@@]1(C(=O)N[C@@H](CCC(=O)O)C(=O)O)CCCN1C(=O)CN,Activity,[5],inactive
NCC(=O)N1CCC[C@]12CCN([C@@H](CCC(=O)O)C(=O)O)C2=O,Activity,[5],inactive
CC1(C)CC[C@@H](C(=O)N[C@@H](CCC(=O)O)C(=O)O)N1C(=O)CN,Ki,[4],3.79 µM
CC1(C)SC[C@@H](C(=O)N[C@@H](CCC(=O)O)C(=O)O)N1C(=O)CN,Activity,[6],inactive
NCC(=O)N1CCC[C@H]1C(=O)N[C@H](CCC(=O)O)C(=O)O,Activity,[1],Active
same,Activity,[2],Active
same,Activity,[3],inactive
NCC(=O)N1CSC[C@H]1C(=O)N[C@@H](CCC(=O)O)C(=O)O (H-Gly-[Thz]-Glu-OH),Activity,[6],inactive
